Experimental data reported in ChEMBL document CHEMBL1132157 (J Med Chem, 1999).

Legend:
[1] = molecular target: 5-hydroxytryptamine receptor 1E (Homo sapiens, UniProt P28566); assay: Compound was tested for the displacement of [3H]5-HT binding to cloned human 5-hydroxytryptamine 1E receptor stably expressed in CHO cells; format: cell-based
[2] = molecular target: 5-hydroxytryptamine receptor 6 (Rattus norvegicus, UniProt P31388); assay: Compound was tested for the displacement of [3H]5-HT binding to cloned rat 5-hydroxytryptamine 6 receptor stably expressed in CHO cells; format: cell-based
Chain of 5-hydroxytryptamine receptor 6 (P31388 whole entry): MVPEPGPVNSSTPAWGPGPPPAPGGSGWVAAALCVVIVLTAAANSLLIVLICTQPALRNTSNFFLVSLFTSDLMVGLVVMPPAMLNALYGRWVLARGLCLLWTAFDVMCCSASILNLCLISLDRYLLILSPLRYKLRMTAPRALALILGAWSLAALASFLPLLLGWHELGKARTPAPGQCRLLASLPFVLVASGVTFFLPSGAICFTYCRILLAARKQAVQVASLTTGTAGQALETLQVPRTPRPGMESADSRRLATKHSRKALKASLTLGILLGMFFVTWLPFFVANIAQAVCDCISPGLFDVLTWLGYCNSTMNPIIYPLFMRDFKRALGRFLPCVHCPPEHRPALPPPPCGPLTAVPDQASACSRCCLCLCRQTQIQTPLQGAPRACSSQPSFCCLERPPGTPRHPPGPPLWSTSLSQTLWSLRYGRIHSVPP

[3] = molecular target: T1, 5-hydroxytryptamine receptor 1F (Homo sapiens, UniProt P30939); assay: Compound was tested for the displacement of [3H]5-HT binding to cloned human 5-hydroxytryptamine 1F receptor stably expressed in CHO cells; format: cell-based
T1 sequence (P30939 whole entry): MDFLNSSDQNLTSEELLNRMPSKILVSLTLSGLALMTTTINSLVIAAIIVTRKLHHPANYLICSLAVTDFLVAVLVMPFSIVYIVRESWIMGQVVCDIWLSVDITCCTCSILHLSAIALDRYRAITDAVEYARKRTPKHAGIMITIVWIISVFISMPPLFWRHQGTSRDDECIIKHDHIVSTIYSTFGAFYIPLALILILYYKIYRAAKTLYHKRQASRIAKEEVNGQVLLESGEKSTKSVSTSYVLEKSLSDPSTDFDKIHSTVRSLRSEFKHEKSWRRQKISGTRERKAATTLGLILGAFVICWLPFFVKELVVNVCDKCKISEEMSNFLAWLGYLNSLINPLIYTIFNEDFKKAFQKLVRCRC

[4] = molecular target: 5-hydroxytryptamine receptor 7 (Rattus norvegicus, UniProt P32305); assay: Compound was tested for the displacement of [3H]5-HT binding to cloned rat 5-hydroxytryptamine 7 receptor stably expressed in CHO cells; format: cell-based
Chain of 5-hydroxytryptamine receptor 7 (P32305 whole entry): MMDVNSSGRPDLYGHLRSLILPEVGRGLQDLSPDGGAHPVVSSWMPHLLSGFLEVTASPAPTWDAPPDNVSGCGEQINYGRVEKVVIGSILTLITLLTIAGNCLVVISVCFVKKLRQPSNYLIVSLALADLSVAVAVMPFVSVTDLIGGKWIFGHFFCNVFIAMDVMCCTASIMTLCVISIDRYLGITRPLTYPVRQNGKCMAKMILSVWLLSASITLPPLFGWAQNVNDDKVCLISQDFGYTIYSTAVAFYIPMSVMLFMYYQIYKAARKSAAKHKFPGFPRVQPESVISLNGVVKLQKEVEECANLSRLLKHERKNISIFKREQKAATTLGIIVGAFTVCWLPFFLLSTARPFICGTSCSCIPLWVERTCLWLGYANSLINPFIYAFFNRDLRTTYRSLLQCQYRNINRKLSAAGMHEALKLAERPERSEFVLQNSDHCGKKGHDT

[5] = molecular target: 5-hydroxytryptamine receptor 1D (Homo sapiens, UniProt P28221); assay: Agonist-induced [35S]- GTPgammaS binding in CHO cells stably transfected with 5-hydroxytryptamine 1D receptor; format: cell-based
Chain of 5-hydroxytryptamine receptor 1D (P28221 whole entry): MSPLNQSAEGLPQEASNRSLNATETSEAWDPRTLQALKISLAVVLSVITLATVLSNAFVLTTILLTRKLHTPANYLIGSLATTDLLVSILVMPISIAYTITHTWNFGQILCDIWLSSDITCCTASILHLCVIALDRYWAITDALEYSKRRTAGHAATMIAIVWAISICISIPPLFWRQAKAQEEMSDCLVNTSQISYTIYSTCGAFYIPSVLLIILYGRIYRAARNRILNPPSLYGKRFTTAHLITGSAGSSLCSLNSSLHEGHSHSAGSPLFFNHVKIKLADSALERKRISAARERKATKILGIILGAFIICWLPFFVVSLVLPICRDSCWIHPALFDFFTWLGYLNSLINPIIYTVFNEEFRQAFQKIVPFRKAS
Summary of the method: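 Membranes from thawed CHO cells with human 5-HT1D, prepared in ice-cold 20 mM Hepes/EDTA at pH 7.4, spun at 40000g. Assay buffer: 100 mM NaCl, 10 mM MgCl2, 0.1% ascorbate, 10 μM pargyline. GDP 100 μM plus drug, 20 min at 30 °C, then ice 15 min. Then 100 pM [35S]GTPγS, 30 min at 30 °C, filtration. Emax is taken as % of maximal 5-HT response; duplicates, 2–5 occasions.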

[6] = Ratio of IC50 for human 5-HT1B to human 5-HT1D receptors
[7] = molecular target: 5-hydroxytryptamine receptor 5A (Homo sapiens, UniProt P47898); assay: Compound was tested for the displacement of [3H]5-HT binding to cloned human 5-hydroxytryptamine 5A receptor stably expressed in CHO cells; format: cell-based
Chain of 5-hydroxytryptamine receptor 5A (P47898 whole entry): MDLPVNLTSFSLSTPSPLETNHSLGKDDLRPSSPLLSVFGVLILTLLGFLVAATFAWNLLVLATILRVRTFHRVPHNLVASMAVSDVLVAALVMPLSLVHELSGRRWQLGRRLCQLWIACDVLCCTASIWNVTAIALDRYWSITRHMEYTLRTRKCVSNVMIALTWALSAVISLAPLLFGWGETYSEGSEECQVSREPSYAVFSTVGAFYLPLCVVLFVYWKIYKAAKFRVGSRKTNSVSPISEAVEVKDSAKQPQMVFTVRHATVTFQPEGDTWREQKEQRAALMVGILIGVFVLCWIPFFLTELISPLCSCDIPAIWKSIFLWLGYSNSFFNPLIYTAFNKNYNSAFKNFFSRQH

[8] = molecular target: T2, 5-hydroxytryptamine receptor 1A (Homo sapiens, UniProt P08908); assay: Compound was tested for the displacement of [3H]5-HT binding to cloned 5-hydroxytryptamine 1A receptor stably expressed in CHO cells; format: cell-based
T2 sequence (P08908 whole entry): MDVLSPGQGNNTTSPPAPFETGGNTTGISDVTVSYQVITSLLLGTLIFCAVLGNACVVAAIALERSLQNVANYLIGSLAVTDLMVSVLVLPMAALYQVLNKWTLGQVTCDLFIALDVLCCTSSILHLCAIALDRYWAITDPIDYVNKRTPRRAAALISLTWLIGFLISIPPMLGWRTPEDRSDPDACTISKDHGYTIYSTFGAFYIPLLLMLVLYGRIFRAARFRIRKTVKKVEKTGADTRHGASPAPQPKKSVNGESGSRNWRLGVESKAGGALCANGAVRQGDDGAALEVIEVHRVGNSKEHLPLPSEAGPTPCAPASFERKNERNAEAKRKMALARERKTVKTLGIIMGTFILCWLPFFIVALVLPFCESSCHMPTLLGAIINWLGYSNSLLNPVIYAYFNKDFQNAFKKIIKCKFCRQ

[9] = molecular target: 5-hydroxytryptamine receptor 1B (Homo sapiens, UniProt P28222); assay: Displacement of [3H]5-HT binding to cloned 5-hydroxytryptamine 1B receptor stably expressed in CHO cells; format: cell-based
Chain of 5-hydroxytryptamine receptor 1B (P28222 whole entry): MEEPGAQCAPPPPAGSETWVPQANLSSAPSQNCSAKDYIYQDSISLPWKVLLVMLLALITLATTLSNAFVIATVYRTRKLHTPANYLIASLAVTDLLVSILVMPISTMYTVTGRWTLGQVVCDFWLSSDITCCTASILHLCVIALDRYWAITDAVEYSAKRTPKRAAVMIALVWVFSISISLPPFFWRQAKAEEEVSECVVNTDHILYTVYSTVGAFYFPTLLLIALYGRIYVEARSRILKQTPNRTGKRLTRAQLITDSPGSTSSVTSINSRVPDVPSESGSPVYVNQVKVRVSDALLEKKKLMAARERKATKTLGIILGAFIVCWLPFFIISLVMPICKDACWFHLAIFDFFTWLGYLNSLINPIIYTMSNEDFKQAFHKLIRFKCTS
Summary of the method: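 Membranes from thawed CHO cells with human 5-HT1B or 5-HT1D, washed in 50 mM Tris-HCl pH 7.7, preincubated 10 min at 37 °C to remove endogenous 5-HT. Buffer holds 0.1% ascorbate, 10 μM pargyline and 4 mM CaCl2. Uses 2.0 nM [3H]5-HT, 30 min at 37 °C; 10 μM 5-HT defines nonspecific binding. Filtration; IC50 by nonlinear regression; duplicates, 2–5 occasions.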

[10] = molecular target: 5-hydroxytryptamine receptor 2A (Homo sapiens, UniProt P28223); assay: Compound was tested for the displacement of [3H]5-HT binding to cloned human 5-hydroxytryptamine 2A receptor stably expressed in CHO cells; format: cell-based
Chain of 5-hydroxytryptamine receptor 2A (P28223 whole entry): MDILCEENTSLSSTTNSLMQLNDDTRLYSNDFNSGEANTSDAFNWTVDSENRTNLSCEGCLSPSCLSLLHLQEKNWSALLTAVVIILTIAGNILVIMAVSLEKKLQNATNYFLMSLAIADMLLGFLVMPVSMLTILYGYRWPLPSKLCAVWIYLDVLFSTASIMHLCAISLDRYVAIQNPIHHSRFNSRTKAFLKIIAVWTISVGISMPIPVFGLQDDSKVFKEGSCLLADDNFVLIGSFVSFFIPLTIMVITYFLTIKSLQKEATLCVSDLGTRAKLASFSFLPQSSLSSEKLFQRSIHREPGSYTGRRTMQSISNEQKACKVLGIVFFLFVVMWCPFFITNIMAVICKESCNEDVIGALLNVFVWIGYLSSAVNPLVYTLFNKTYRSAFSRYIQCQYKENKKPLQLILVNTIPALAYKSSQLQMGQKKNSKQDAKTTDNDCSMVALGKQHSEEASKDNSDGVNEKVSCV

Chain of 5-hydroxytryptamine receptor 1E (P28566 whole entry): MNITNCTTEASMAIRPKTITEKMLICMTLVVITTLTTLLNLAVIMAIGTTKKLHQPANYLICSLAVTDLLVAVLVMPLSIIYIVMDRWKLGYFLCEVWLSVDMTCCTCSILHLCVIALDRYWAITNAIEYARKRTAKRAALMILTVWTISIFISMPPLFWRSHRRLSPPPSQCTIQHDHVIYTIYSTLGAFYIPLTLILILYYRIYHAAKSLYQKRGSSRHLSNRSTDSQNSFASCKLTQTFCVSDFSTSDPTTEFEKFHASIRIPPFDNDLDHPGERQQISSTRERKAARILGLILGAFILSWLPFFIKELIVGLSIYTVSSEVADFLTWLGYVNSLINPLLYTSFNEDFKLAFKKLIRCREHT

IC50 [1]: > 10000 nM
IC50 [2]: > 10000 nM
IC50 [3]: > 10000 nM
IC50 [4]: 540 nM
EC50 [5]: 0.8 nM
Selectivity [6]: 170
IC50 [7]: > 10000 nM
IC50 [8]: 66 nM
IC50 [9]: 150 nM
IC50 [10]: 1100 nM
SMILES: OC[C@H](NC1CCN(CCCc2c[nH]c3ccc(-n4cnnc4)cc23)CC1)c1ccc(F)cc1
